Screens as filed in PubChem.
proCasp7 act: procaspase-7 activators, primary screen, counter-screen for procaspase-3 activator project, biochemical, absorbance, HTS, human; 330,000 tested, 0.093% active; activation, % at 8.5 µM; recombinant procaspase-7, Ac-DEVD-pNA absorbance 405 nm; D23A/D198A/D206A triple mutant, cannot self-cleave; scale: DMSO 0, 5 µM enzyme 100; AID 463210, 2010; Caspase-7 (Homo sapiens), P55210;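 active = percent activation above the screen-wide mean plus 3 SD, cut at about 25% in these data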
Target sequence (P55210 whole entry D23A/D198A/D206A): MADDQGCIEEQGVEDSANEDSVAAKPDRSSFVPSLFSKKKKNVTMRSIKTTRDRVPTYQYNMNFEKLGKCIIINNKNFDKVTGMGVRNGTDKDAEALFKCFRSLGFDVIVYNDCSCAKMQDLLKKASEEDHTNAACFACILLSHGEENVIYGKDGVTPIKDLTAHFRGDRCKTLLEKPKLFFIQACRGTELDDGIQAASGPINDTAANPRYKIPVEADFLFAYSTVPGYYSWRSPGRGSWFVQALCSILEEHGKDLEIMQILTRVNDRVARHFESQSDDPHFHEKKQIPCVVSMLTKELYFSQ
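Detection: p-Nitroaniline absorbance at 405 nm, read at 0 and 120 min; system: Uncleavable procaspase-7 mutant enzyme; evaluation: % activation from two-timepoint absorbance difference, scaled to controls; times: 1 h enzyme–compound preincubation and 2 h substrate reaction, both 25 °C; buffer or medium: Zinc-free HEPES pH 7.4 with 300 mM NaCl, 0.01% Triton X-100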
aDG glyco up: activators of alpha-DG glycosylation, primary screen, uHTS, Pro5-aDG cells, AlphaScreen. alpha-DG glycosylation AlphaScreen (IIH6); 0% Pro5, 100% B10-LARGE cell signal. activation, % at 10 µM. 360,000 tested, 0.22% active;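 active = activation of at least 8% versus controls, or a plate z-score of at least 8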;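 also: Pro5 are CHO cells carrying HIG-tagged alpha-DG that lacks glycosylation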
procasp3 activ: activators of human procaspase-3 D3A mutant, primary screen, biochemical, absorbance, PC-3 D3A mutant, single concentration; Caspase-3 (Homo sapiens), P42574; recombinant procaspase-3 D3A, Ac-DEVD-pNA absorbance 405 nm; activation, % at 8.5 µM; 330,000 tested, 0.11% active;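 active = activation above the mean of all tested compounds plus 3 SD, cut at about 21% in these data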
Target sequence (P42574 whole entry D9A/D28A/D175A): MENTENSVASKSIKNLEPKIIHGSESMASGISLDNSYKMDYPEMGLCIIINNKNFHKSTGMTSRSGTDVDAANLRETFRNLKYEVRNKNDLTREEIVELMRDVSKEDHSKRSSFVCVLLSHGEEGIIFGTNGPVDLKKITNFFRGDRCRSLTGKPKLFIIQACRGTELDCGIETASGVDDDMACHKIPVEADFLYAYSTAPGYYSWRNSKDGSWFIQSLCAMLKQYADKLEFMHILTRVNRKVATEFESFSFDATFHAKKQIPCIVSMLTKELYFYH
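material = Procaspase-3 D3A mutant | probe or stimulus = Ac-DEVD-pNA | compound = single dose, 8.5 µM nominal compound, 0.8% DMSO | timing = 1 h preincubation, 2 h reaction | measured by = 405 nm absorbance of p-nitroaniline, reads at 0 and 120 min | benchmarks = DMSO-only low control, 5 µM PC-3 D3A high control | repeats = singlicate, each compound tested once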
MPTP block: mitochondrial permeability transition pore inhibitors, primary screen, biochemical, isolated mouse mitochondria, absorbance; inhibition, % at 10 µM; 360,000 tested, 1.4% active; AID 602449, 2012; Ca2+ swelling absorbance, 30 min;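 active = inhibition of 50% or more, scaled per plate between neutral and stimulator controls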
GRIN3A LBD mod: binders of NR3A ligand-binding domain, primary screen, biophysical, differential scanning fluorimetry, uHTS | NR3A LBD differential scanning fluorimetry, Tm shift; 0% = protein alone, 100% = glycine-bound protein | Tm shift relative to glycine control, % at 25 µM | 340,000 tested, 2.5% active;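 active = melting temperature shift of at least 10% of the positive control shift, at one fixed dose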
Numbers stand for hits; i = inactive; nt = no result given. Sampled rows, rich in hits. Any-hit rate of the full collection: about 3.7%.

SMILES | proCasp7 act | aDG glyco up | procasp3 activ | MPTP block | GRIN3A LBD mod
COc1ccccc1CCC(=O)Nc1ccc2c(c1)c(=O)n(C)n2-c1cccs1 | nt | i | nt | i | nt
COc1ccc2cc(-c3csc(-c4cccnc4)n3)ccc2c1 | i | i | i | i | 25.9
C#CCOCCOCCOCCNc1nc(N2CCN(C(=O)[C@H]([C@@H](C)CC)n3cc([C@@H](N)CO)nn3)CC2)nc(N2CCN(C(=O)[C@H](CCCCN)n3cc([C@@H](N)C(C)CC)nn3)CC2)n1 (some centres not stated) | i | i | i | i | i
O=C(CNc1cccc(F)c1)Nc1cccc(S(=O)(=O)N2CCCCC2)c1 | nt | i | nt | i | 14.1
O=C1C(=O)c2ccccc2C(O)=C1CCCCl | i | 3.8 | i | i | i
Cc1cccc(C)c1NC(=O)C1(C)CSCC(=O)N1C1CCN(Cc2ccccc2)CC1 (configuration not stated) | nt | i | nt | i | nt
CCOC(=O)C1=C[C@@H](c2ccccc2)N(S(=O)(=O)c2ccc(C)cc2)[C@H]1c1ccc(F)cc1 | nt | i | nt | i | nt
O=C(Nc1ccc(F)cc1)Nc1ccc2c(c1)OCO2 | i | i | i | i | 11
CCOC(=O)C1CCN(C(=O)c2ccc(C)c(S(=O)(=O)N3CCCC3)c2)CC1 | i | i | i | i | 11
NC(=O)c1cc(-c2csc(-c3cccnc3)n2)ccc1O | i | i | i | i | 19.6
COc1ccccc1NC(=O)c1ccccc1C(=O)Nc1ccccc1OC | i | i | i | i | i
O=C(N/N=C/c1ccc[nH]1)c1ccccc1[N+](=O)[O-] | i | i | i | i | i
CCOC(=O)C1C(C(=O)OC)=C(c2ccc(OC)cc2)c2ccccc2N1S(=O)(=O)C(F)(F)F (configuration not stated) | i | i | i | i | 11
O=C(COC(=O)c1cc(Br)ccc1O)NNC(=O)c1cccs1 | i | i | i | i | i
c1ccc(COc2ccc(Nc3ncnc4nc[nH]c34)cc2)cc1 | i | i | i | i | 26
CC1=C(C(=O)Nc2ccc(C(=O)NCCCN3CCCCC3C)cc2)SCCO1 (configuration not stated) | nt | i | nt | i | nt
Cc1ccc2oc(-c3cccc(NC(=O)/C=C/c4cccc([N+](=O)[O-])c4)c3C)nc2c1 | i | i | i | i | 17
CN(C)S(=O)(=O)c1cc(C(=O)NCC2CCCO2)c(Cl)cc1Cl (configuration not stated) | i | i | i | i | 18
CCn1cc(/C=C(\NC(=O)c2ccccc2OC)C(=O)N2CCOCC2)c2ccccc21 | nt | i | nt | i | nt
O=C1C=C(N2CCOCC2)c2ccccc2C1=O | i | i | i | i | i
COc1ccccc1NS(=O)(=O)c1cccc(C(=O)N2CCCC2)c1 | i | i | i | i | i
COc1ccc(C(=O)Nc2ccc(NC(=O)c3cccs3)cc2)cc1[N+](=O)[O-] | i | i | i | i | 24
Cc1cc(C)c2nc(NC(=O)[C@@H](NC(=O)c3cccc(S(=O)(=O)N4CCOCC4)c3)C(C)C)sc2c1 | i | i | i | i | 34
CCOc1cc(/C=C2/C(=O)ON=C2C)ccc1O | i | i | i | i | i
Cc1onc(-c2ccccc2)c1C(=O)NCc1ccco1 | i | i | i | i | i
SMILES | proCasp7 act | aDG glyco up | procasp3 activ | MPTP block | GRIN3A LBD mod
Cc1ccc(-c2cnc(C(O)c3ccc(Cl)cc3C)[nH]2)cc1 (configuration not stated) | nt | i | nt | i | nt
COc1cc(OC)cc(C(=O)Nc2ccc(-c3nc4ccccc4o3)cc2)c1 | i | i | i | i | 20
O=C(Nc1ccc(F)cc1)c1ccccc1 | i | i | i | i | 16
N#C/C(C(=O)Nc1ccc(Cl)cc1)=C(/S)Nc1ccccc1 | i | i | i | i | 32
COc1ccccc1NS(=O)(=O)c1cc(NC(=O)Nc2ccccc2)ccc1N1CCCCC1 | i | i | i | i | 19.5
COc1ccc([C@H]2CC(=O)C=C(c3ccc(F)cc3OCc3ccccc3)C2)cc1 | i | i | i | i | i
COc1ccccc1NC(=O)CN1CCN(CC(=O)Nc2ccc(Cl)c(C(F)(F)F)c2)CC1 | nt | i | nt | i | i
Cc1nc(C(=O)N2CCOCC2)sc1C1(C)CC(c2ccccc2)=NO1 (configuration not stated) | i | i | i | i | 14.3
CCc1ccc(NC(=O)C(C)OC(=O)c2cc(=O)[nH]c3ccc(S(=O)(=O)Nc4ccc(F)cc4)cc23)cc1 (configuration not stated) | i | i | i | i | 13
Cc1ccc(C(=O)Nc2ccc(C(=O)N/N=C/c3cccnc3)cc2)cc1 | i | i | i | i | 11
O=C(Nc1ccc(Nc2ccccc2)cc1)c1ccc(Br)cc1 | i | i | i | i | 36
COc1ccc(C)cc1NS(=O)(=O)c1ccc(NC(=O)CN(c2cc([N+](=O)[O-])ccc2C)S(C)(=O)=O)cc1 | i | i | i | i | 20.5
CCC(=O)c1ccc(OC(=O)C2CCN(C3=NS(=O)(=O)c4ccccc43)CC2)cc1 | i | i | i | i | i
COc1ccc(-n2ncc3c2CC(C)(C)CC3NC(=O)CCN2CCCCC2=O)cc1 (configuration not stated) | i | i | i | i | i
Cc1ccc(/C=N/NC(=O)c2nnn(-c3nonc3N)c2CSc2ccc(Cl)cc2)o1 | i | i | i | i | 21.0
COc1ccc(NC(=O)Nc2cccc3c2O[C@H](CN(C)S(=O)(=O)c2cn(C)cn2)[C@@H](C)CN([C@H](C)CO)C3=O)cc1 | i | i | i | i | 16
CN(C)S(=O)(=O)c1ccc2nnn(OCC(=O)NC3CCS(=O)(=O)C3)c2c1 (configuration not stated) | i | i | i | i | i
O=S(=O)(Nc1nccs1)c1cnc(Cl)c(Br)c1 | i | i | i | i | i
CCOc1ccc(C2OCCC(C)O2)cc1OC (configuration not stated) | nt | i | nt | i | i
COc1ccc2nc(Nc3sc4c(c3C(N)=O)CCCC4)sc2c1 | i | i | i | i | i
CC(C)CN(CC(C)C)C(=O)c1cc(S(=O)(=O)N2CCCCC2)c[nH]1 | i | i | i | i | i
CCn1c(=S)[nH]c2c(=O)n(C)c(=O)n(C)c21 | nt | i | nt | i | i
O=C(CCN1C(=O)S/C(=C\C=C\c2ccccc2)C1=O)Nc1ccc(O)cc1 | i | i | i | i | 13
COC(=O)[C@H](CCSC)NC(=O)Cn1cc(C)c(=O)[nH]c1=O | nt | i | nt | i | i
Clc1ccc(SCCCCN2CCNCC2)cc1 | i | i | i | i | i
Cc1nnc(N/N=C/c2ccccc2O)n1N | i | i | i | i | i
